Assay results taken from ChEMBL document CHEMBL1122821, “Synthesis and some pharmacological properties of 18 potent O-alkyltyrosine-substituted antagonists of the vasopressor responses to arginine-vasopressin” (J Med Chem, 1985).
Starred links: 1 amine or outer side, 2 acyl side, 3 side chain; linkers in the order of their positions; H or OH if unused. Positions of bridges follow the written chain, without caps; N, C: chain ends. Non-standard residues stand in square brackets, D forms with d. Residues, ends and D or L forms follow the SMILES beside them. X2 = O=C(CC1(S[*:2])CCCCC1)[*:1]

Assays:
[1] = species: Rattus norvegicus; assay: Antidiuretic activity was evaluated for the compound in rats under ethanol anesthesia; antagonist; type: functional, Urine
How it was run: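 Rats under ethanol anesthesia, with USP posterior pituitary reference standard as agonist. Each peptide was given at a high and a low dose, bracketing the dose that cuts the response to 2x units of agonist to the 1x-unit response. Effective dose (nmol/kg) was interpolated on a log scale. In vivo pA2 = −log(effective dose / 67 mL/kg). Means ± SE of at least four estimates.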

[2] = test system: Rattus norvegicus; assay: In vivo anti-vasopressor activity measured as the negative logarithm of the effective dose / the estimated volume of distribution (67 mL/kg); type: ADME, organism-based; conditions: read-out: pA2 (converted)
How it was run: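 Rats treated with phenoxybenzamine under urethane anesthesia. Pressor responses to the USP posterior pituitary standard were given intravenously. Effective dose (nmol/kg) was interpolated on a log scale; means ± SE of at least four estimates. pA2 = −log(effective dose / 67 mL/kg).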

[3] = species: Rattus norvegicus; assay: In vitro anti-oxytocic potency was evaluated in the absence of Mg2+; type: functional; conditions: read-out: pA2 (converted)
How it was run: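 Isolated rat uterus in medium containing no Mg2+. USP posterior pituitary reference standard used as agonist. In vitro pA2 values were derived as in Bankowski et al.; means ± SE.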

[4] = species: Rattus norvegicus; assay: In vitro anti-oxytocic potency was evaluated in the presence of 0.5 mM of Mg2+; type: functional; conditions: read-out: pA2 (converted)
How it was run: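 Isolated rat uterus in medium containing 0.5 mM Mg2+. USP posterior pituitary reference standard used as agonist. In vitro pA2 values were derived as in Bankowski et al.; means ± SE.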

[5] = test system: Rattus norvegicus; assay: In vivo antidiuretic activity in rats under ethanol anesthesia.; type: functional, Urine
How it was run: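 Rats under ethanol anesthesia, with the USP posterior pituitary reference standard as reference. Agonistic activity is expressed in units per milligram.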

SMILES | Activity [1] [mg] | Kb [2] [µM] | Kb [3] [µM] | Kb [4] [µM] | Activity [5] [units/mg]
CCOc1ccc(C[C@@H]2NC(=O)CC3(CCCCC3)SSC[C@@H](C(=O)N3CCC[C@H]3C(=O)N[C@H](CCCN=C(N)N)C(=O)NCC(N)=O)NC(=O)[C@H](CC(N)=O)NC(=O)[C@H](C(C)C)NC(=O)[C@H](Cc3ccccc3)NC2=O)cc1 (Y(Et)FVNCP[dR]G-NH2; linker N-5 via X2) | 7.57 | 0.00692 |  |  | 
CCOc1ccc(C[C@@H]2NC(=O)CC3(CCCCC3)SSC[C@@H](C(=O)N3CCC[C@H]3C(=O)N[C@@H](CCCN=C(N)N)C(=O)NCC(N)=O)NC(=O)[C@H](CC(N)=O)NC(=O)[C@H](C(C)C)NC(=O)[C@H](Cc3ccccc3)NC2=O)cc1 (Y(Et)FVNCPRG-NH2; linker N-5 via X2) | 7.1 |  | 0.00955 | 0.0871 | 
COc1ccc(C[C@@H]2NC(=O)CC(C)(C)SSC[C@@H](C(=O)N3CCC[C@H]3C(=O)NC(CCCN=C(N)N)C(=O)NCC(N)=O)NC(=O)[C@H](CC(N)=O)NC(=O)[C@H](CCC(N)=O)NC(=O)[C@H](Cc3ccccc3)NC2=O)cc1 (stereo in doubt) |  | 0.0049 | 0.017 | 0.0437 | 0.46
